Assay results reported in ChEMBL document CHEMBL2040831, “Discovery of ((S)-5-(methoxymethyl)-7-(1-methyl-1H-indol-2-yl)-2-(trifluoromethyl)-4,7-dihydropyrazolo[1,5-a]pyrimidin-6-yl)((S)-2-(3-methylisoxazol-5-yl)pyrrolidin-1-yl)methanone as a potent and selective I(Kur) inhibitor” (J Med Chem, 2012).
The source made the active and inactive calls. No cut-off for these calls is given here.

Legend:
hERG (KCNH2) = hERG (KCNH2) (Homo sapiens, UniProt Q12809); experiment: Inhibition of human ERG expressed in HEK293 cells at 10 uM by patch clamp assay; format: cell-based; settings: HEK293 cells expressing human ERG
Chain of hERG (KCNH2) (Q12809 whole entry): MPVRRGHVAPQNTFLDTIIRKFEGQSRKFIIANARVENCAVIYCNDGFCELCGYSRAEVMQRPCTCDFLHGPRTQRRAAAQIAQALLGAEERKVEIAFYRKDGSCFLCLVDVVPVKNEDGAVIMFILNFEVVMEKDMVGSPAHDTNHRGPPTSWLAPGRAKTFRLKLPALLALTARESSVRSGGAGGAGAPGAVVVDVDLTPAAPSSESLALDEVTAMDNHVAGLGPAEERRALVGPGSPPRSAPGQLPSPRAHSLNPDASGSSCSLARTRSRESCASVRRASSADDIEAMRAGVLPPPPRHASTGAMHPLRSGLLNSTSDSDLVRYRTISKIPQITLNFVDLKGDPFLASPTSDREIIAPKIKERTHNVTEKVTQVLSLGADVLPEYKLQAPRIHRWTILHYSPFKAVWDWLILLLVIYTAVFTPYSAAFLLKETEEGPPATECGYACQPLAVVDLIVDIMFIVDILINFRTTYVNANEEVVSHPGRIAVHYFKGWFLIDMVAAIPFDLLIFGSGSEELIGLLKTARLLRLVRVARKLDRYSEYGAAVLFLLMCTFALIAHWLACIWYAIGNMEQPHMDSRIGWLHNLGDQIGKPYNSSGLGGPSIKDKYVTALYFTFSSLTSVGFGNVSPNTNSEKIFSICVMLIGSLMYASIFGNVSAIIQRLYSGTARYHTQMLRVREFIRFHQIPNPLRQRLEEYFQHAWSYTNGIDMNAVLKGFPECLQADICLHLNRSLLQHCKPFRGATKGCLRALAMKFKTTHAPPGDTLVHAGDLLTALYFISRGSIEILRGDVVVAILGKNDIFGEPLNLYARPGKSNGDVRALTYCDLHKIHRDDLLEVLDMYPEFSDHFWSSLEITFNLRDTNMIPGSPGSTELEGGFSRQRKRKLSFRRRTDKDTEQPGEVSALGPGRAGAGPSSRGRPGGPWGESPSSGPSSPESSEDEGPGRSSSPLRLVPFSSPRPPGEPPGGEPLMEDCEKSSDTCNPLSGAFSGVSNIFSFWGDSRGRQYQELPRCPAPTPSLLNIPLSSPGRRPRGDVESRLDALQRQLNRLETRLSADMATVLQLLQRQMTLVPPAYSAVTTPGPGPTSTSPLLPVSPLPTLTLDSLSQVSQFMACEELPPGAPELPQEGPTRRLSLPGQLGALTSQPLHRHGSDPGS

[1] = molecular target: T1, Potassium voltage-gated channel subfamily A member 5 (Homo sapiens, UniProt P22460); experiment: Inhibition of human KV1.5 ion channel expressed in mouse L929 cells by whole cell patch clamp assay; format: cell-based
T1 sequence (P22460 whole entry): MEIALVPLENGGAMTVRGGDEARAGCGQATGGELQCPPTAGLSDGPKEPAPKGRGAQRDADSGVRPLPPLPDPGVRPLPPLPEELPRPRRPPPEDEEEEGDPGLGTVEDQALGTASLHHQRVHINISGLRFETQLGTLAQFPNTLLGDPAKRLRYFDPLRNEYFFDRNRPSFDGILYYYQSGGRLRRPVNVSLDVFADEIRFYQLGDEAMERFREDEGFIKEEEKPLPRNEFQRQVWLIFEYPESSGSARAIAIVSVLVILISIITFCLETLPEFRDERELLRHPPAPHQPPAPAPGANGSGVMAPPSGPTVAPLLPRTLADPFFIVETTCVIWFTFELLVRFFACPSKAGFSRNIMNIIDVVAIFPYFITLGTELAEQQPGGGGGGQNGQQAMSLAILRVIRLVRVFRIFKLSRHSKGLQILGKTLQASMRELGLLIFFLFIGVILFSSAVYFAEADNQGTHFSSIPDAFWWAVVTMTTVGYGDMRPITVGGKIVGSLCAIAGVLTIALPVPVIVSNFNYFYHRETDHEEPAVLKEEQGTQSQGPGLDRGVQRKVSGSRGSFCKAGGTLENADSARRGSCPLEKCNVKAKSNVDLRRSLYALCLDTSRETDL

Liver microsomes [2] = experiment: Metabolic stability in rat liver microsomes; format: ADME, Microsome
Liver microsomes [3] = experiment: Metabolic stability in human liver microsomes; format: ADME, Microsome
[4] = Drug degradation assessed as GSH adduct formation by fluorescence detection assay; format: physicochemical
Method in brief: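 Test article at 100 μM incubated 30 min at 37 °C with 2 mg/mL human liver microsomes in 0.1 M potassium phosphate buffer containing 2 mM NADPH and 2 mM dansyl glutathione. Quenched with 2 volumes of 5 mM dithiothreitol in methanol, vortexed and centrifuged. Supernatant analysed by HPLC with fluorescence detection (Ex 340 nm, Em 525 nm) to quantify GSH adducts.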

[5] = molecular target: T1, Potassium voltage-gated channel subfamily A member 5; experiment: Inhibition of human KV1.5 ion channel expressed in mouse L929 cells at 0.3 uM by whole cell patch clamp assay; format: cell-based
Plasma [6] = experiment: Plasma concentration in methoxamine-sensitised rabbit AERP model at 0.3 mg/kg, iv; format: ADME, organism-based, Oryctolagus cuniculus; set-up: dose 0.3 mg/kg, route intravenous; settings: in vivo
Plasma [7] = experiment: Plasma concentration in methoxamine-sensitised rabbit AERP model at 3 mg/kg, iv; format: ADME, organism-based, Oryctolagus cuniculus; set-up: dose 3 mg/kg, route intravenous; settings: in vivo
Oryctolagus cuniculus [8] = experiment: Proarrythmic activity in methoxamine-sensitized rabbit assessed as increase in ventricular effective refractory period at 0.3 to 10 mg/kg, iv relative to control; format: organism-based, Cardiac ventricle; set-up: dose 0.3-10 mg/kg, route intravenous; settings: in vivo
[9] = Clearance in dog at 5.6 umol/kg, iv and 5.2 umol/kg, po; format: ADME, organism-based, Canis lupus familiaris; settings: in vivo
[10] = Clearance in rat at 12 umol/kg, iv and 26 umol/kg, po; format: ADME, organism-based; settings: in vivo
[11] = Oral bioavailability in dog at 5.2 umol/kg; format: ADME, organism-based, Canis lupus familiaris; settings: in vivo
[12] = Half life in dog at 5.6 umol/kg, iv and 5.2 umol/kg, po; format: ADME, organism-based, Canis lupus familiaris; settings: in vivo
[13] = Volume of distribution at steady state in rat at 12 umol/kg, iv and 26 umol/kg, po; format: ADME, organism-based; settings: in vivo, read-out: Vdss
[14] = Volume of distribution at steady state in dog at 5.6 umol/kg, iv and 5.2 umol/kg, po; format: ADME, organism-based, Canis lupus familiaris; settings: in vivo, read-out: Vdss
Plasma [15] = experiment: Plasma concentration in methoxamine-sensitised rabbit AERP model at 1 mg/kg, iv; format: ADME, organism-based, Oryctolagus cuniculus; set-up: dose 1 mg/kg, route intravenous; settings: in vivo
[16] = Oral bioavailability in rat at 26 umol/kg; format: ADME, organism-based; settings: in vivo
Oryctolagus cuniculus [17] = experiment: Antiatrial fibrillation activity in methoxamine-sensitised rabbit assessed as increase in atrial effective refractory period at 1 mg/kg, iv relative to control; format: functional, Cardiac atrium
[18] = Half life in rat at 12 umol/kg, iv and 26 umol/kg, po; format: ADME, organism-based; settings: in vivo
Oryctolagus cuniculus [19] = experiment: Antiatrial fibrillation activity in methoxamine-sensitised rabbit assessed as increase in atrial effective refractory period at 0.3 to 10 mg/kg, iv relative to control; format: functional, organism-based; settings: Cardiac atrium
Plasma [20] = experiment: Plasma concentration in methoxamine-sensitised rabbit AERP model at 10 mg/kg, iv; format: ADME, organism-based, Oryctolagus cuniculus; set-up: dose 10 mg/kg, route intravenous; settings: in vivo
[21] = Half life in rat at 12 umol/kg, iv and 25.5 umol/kg, po; format: ADME, organism-based; settings: in vivo
[22] = Inhibition of INa ion channel
[23] = molecular target: T2, A-type voltage-gated potassium channel KCND3 (Homo sapiens, UniProt Q9UK17); experiment: Inhibition of KV4.3 ion channel
T2 sequence (Q9UK17 whole entry): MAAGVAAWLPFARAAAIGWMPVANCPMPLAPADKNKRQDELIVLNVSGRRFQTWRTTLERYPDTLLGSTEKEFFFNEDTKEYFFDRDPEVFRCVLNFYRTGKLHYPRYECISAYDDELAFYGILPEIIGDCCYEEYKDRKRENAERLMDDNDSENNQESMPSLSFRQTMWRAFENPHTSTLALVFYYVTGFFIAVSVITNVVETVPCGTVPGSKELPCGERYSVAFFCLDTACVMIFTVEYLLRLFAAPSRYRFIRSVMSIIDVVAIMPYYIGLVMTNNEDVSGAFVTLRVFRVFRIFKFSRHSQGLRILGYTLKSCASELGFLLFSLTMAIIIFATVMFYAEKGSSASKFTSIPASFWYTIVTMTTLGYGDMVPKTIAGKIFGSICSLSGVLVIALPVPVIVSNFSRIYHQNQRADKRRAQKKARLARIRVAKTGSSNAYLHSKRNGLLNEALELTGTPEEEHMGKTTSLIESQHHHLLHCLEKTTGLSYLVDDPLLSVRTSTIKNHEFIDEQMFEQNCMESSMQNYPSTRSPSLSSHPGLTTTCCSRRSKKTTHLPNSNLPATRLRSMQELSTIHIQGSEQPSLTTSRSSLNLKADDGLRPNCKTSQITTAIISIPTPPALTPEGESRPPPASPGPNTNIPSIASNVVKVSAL

[24] = Half life in rabbit at 5.6 umol/kg, iv; format: ADME, organism-based, Oryctolagus cuniculus; settings: in vivo
[25] = Inhibition of ICAL ion channel at 10 uM
[26] = Inhibition of INa ion channel at 10 uM
[27] = Clearance in rabbit at 5.6 umol/kg, iv; format: ADME, organism-based, Oryctolagus cuniculus; settings: in vivo
[28] = Inhibition of ICAL ion channel
[29] = Clearance in rat at 12 umol/kg, iv and 25.5 umol/kg, po; format: ADME, organism-based; settings: in vivo
[30] = Volume of distribution at steady state in rat at 12 umol/kg, iv and 25.5 umol/kg, po; format: ADME, organism-based; settings: in vivo, read-out: Vdss
[31] = Volume of distribution at steady state in rabbit at 5.6 umol/kg, iv; format: ADME, organism-based, Oryctolagus cuniculus; settings: in vivo, read-out: Vdss
[32] = molecular target: Voltage-gated inwardly rectifying potassium channel KCNH2 (Homo sapiens, UniProt Q12809); experiment: Inhibition of human ERG expressed in HEK293 cells by patch clamp assay; format: cell-based
Chain of Voltage-gated inwardly rectifying potassium channel KCNH2 (Q12809 whole entry): as the sequence (Q12809 whole entry) above

[33] = Oral bioavailability in rat at 25.5 umol/kg; format: ADME, organism-based; settings: in vivo

Compound: CC1=C(C(=O)N2CCN(c3ccccc3)CC2)C(c2ccc(Cl)c(Cl)c2)n2nc(C)cc2N1 (racemic)
- inhibition at 10 µM (hERG (KCNH2)): 29%
- IC50 [1]: 149 nM

Compound: CC1=C(C(=O)N2CCN(c3ccc(F)cc3)CC2)C(c2ccc(Cl)c(Cl)c2)n2nc(C(F)(F)F)cc2N1 (racemic)
- IC50 [1]: 419 nM

Compound: CC1=C(C(=O)N2CCN(c3ccc(F)cc3)CC2)C(c2ccc(Cl)c(Cl)c2)n2nc(C)cc2N1 (racemic)
- Stability (Liver microsomes [2]): Unstable
- inhibition at 10 µM (hERG (KCNH2)): 60%
- Stability (Liver microsomes [3]): Unstable
- IC50 [1]: 124 nM
- GSH adduct formation [4]: < 1%

Compound: CC1=C(C(=O)N2CCC[C@H]2c2ccc(F)cc2)[C@@H](c2ccc(Cl)c(Cl)c2)n2nc(C(F)(F)F)cc2N1
- inhibition [5]: 37%

Compound: CC1=C(C(=O)N2CCN(c3ccc(F)cc3)CC2)C(c2ccc(Cl)c(Cl)c2)n2nc(Cl)cc2N1 (racemic)
- IC50 [1]: 209 nM

Compound: CC1=C(C(=O)N2CCC[C@H]2c2cc(C)no2)[C@@H](c2ccc(Cl)c(Cl)c2)n2nc(C(F)(F)F)cc2N1
- concentration (Plasma [6]): 700 nM
- concentration (Plasma [7]): 6700 nM
- Activity (Oryctolagus cuniculus [8]): Non-toxic
- Stability (Liver microsomes [2]): Stable
- clearance [9]: 11 mL/min/kg
- clearance [10]: 27 mL/min/kg
- bioavailability [11]: 53%
- half-life [12]: 1.8 h
- Vd [13]: 3 L/kg
- Vd [14]: 1.7 L/kg
- inhibition at 10 µM (hERG (KCNH2)): 47%
- Stability (Liver microsomes [3]): Stable
- concentration (Plasma [15]): 1700 nM
- bioavailability [16]: 68%
- IC50 [1]: 101 nM
- Activity (Oryctolagus cuniculus [17]): 20%
- GSH adduct formation [4]: < 1%
- half-life [18]: 1 h
- Activity (Oryctolagus cuniculus [19]): Active
- concentration (Plasma [20]): 17300 nM

Compound: CC1=C(C(=O)N2CCC[C@H]2c2cc(C)no2)[C@@H](c2cc3ccccc3n2C)n2nc(C(F)(F)F)cc2N1
- inhibition at 10 µM (hERG (KCNH2)): 19%
- IC50 [1]: 72 nM

Compound: CC1=C(C(=O)N2CCC[C@H]2c2ccc(F)cc2)[C@@H](c2ccc(Cl)c(Cl)c2)n2nccc2N1 [BMS-394136]
- inhibition at 10 µM (hERG (KCNH2)): 30%
- GSH adduct formation [4]: 33%

Compound: CC1=C(C(=O)N2CCC[C@H]2c2ccc(F)cc2)[C@@H](c2ccc(Cl)c(Cl)c2)n2nc(C)cc2N1
- Stability (Liver microsomes [2]): Unstable
- inhibition at 10 µM (hERG (KCNH2)): 10%
- Stability (Liver microsomes [3]): Unstable
- IC50 [1]: 100 nM
- GSH adduct formation [4]: 5%

Compound: CC1=C(C(=O)N2CCC[C@H]2c2cc(C)no2)[C@@H](c2ccc(Cl)c(Cl)c2)n2nccc2N1
- inhibition at 10 µM (hERG (KCNH2)): 41%
- IC50 [1]: 83 nM
- GSH adduct formation [4]: 21%

Compound: CC1=C(C(=O)N2CCC[C@H]2c2cc(C)no2)[C@@H](c2nc3ccccc3s2)n2nc(C(F)(F)F)cc2N1
- IC50 [1]: 281 nM

Compound: CC1=C(C(=O)N2CCN(c3ccc(F)cc3)CC2)C(c2ccc(Cl)c(Cl)c2)n2ncc(Cl)c2N1 (racemic)
- inhibition [5]: 24%
- GSH adduct formation [4]: 4%

Compound: CC1=C(C(=O)N2CCC[C@H]2c2ccc(F)cc2)[C@@H](c2ccc(Cl)c(Cl)c2)n2ncc(C)c2N1
- inhibition [5]: 45%
- GSH adduct formation [4]: < 1%

Compound: CC1=C(C(=O)N2CCC[C@H]2c2cc(C)no2)[C@@H](c2ccc(Cl)c(Cl)c2)n2nc(C3CC3)cc2N1
- IC50 [1]: 227 nM

Compound: COCC1=C(C(=O)N2CCC[C@H]2c2cc(C)no2)[C@@H](c2ccc(Cl)c(Cl)c2)n2nccc2N1
- inhibition at 10 µM (hERG (KCNH2)): 14%
- IC50 [1]: 70 nM

Compound: COCC1=C(C(=O)N2CCC[C@H]2c2cc(C)no2)[C@@H](c2cc3ccccc3n2C)n2nc(C(F)(F)F)cc2N1
- concentration (Plasma [6]): 300 nM
- concentration (Plasma [7]): 2100 nM
- half-life [21]: 2.5 h
- IC50 [22]: > 10000 nM
- Activity (Oryctolagus cuniculus [8]): Non-toxic
- clearance [9]: 29 mL/min/kg
- IC50 [23]: 5800 nM
- half-life [24]: 2 h
- inhibition [25]: 37%
- bioavailability [11]: 31%
- inhibition [26]: 10%
- half-life [12]: 1.8 h
- clearance [27]: 47 mL/min/kg
- Vd [14]: 3.7 L/kg
- inhibition at 10 µM (hERG (KCNH2)): 14%
- IC50 [28]: > 10000 nM
- concentration (Plasma [15]): 700 nM
- IC50 [1]: 150 nM
- clearance [29]: 12 mL/min/kg
- Vd [30]: 1.9 L/kg
- Vd [31]: 5 L/kg
- IC50 [32]: > 10000 nM
- concentration (Plasma [20]): 13400 nM
- bioavailability [33]: 61%

Compound: CC1=C(C(=O)N2CCC[C@H]2c2cc(C)no2)[C@@H](c2ccc(Cl)c(Cl)c2)n2nc(C)cc2N1
- Stability (Liver microsomes [2]): Unstable
- inhibition at 10 µM (hERG (KCNH2)): 13%
- Stability (Liver microsomes [3]): Unstable
- IC50 [1]: 165 nM
- GSH adduct formation [4]: < 1%

Compound: CC1=C(C(=O)N2CCN(c3ccc(F)cc3)CC2)[C@@H](c2ccc(Cl)c(Cl)c2)n2nccc2N1
- inhibition at 10 µM (hERG (KCNH2)): 42%

Compound: CC1=C(C(=O)N2CCC[C@H]2c2cc(C)no2)[C@@H](c2nc3ccccc3n2C)n2nc(C(F)(F)F)cc2N1
- inhibition [5]: 36%
